# Most compounds without a hit are left out; they make up all but 3.5% or so of the library.
# RGS4 inh: RGS4 inhibitors, primary screen, cell-based, HEK293 M3R inducible RGS4, calcium flux. Regulator of G-protein signaling 4 (Homo sapiens), P49798. Fluo-4 calcium flux; active compounds read high; triggered by carbachol at its EC20. B-score at 10 µM. 310,000 tested, 0.45% active. AID 463165, 2010;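 active means B-score, a plate-corrected calcium signal, over three deviations above library mean, with baseline fluorescence within five deviations of library mean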;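 further: RGS4 expression induced by doxycycline in cells with stable M3 receptor; B-score is computed from the integrated fluorescence ratio over baseline after carbachol; higher B-score means a larger calcium signal and so more RGS4 inhibition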
# Target sequence (P49798 whole entry, looked up): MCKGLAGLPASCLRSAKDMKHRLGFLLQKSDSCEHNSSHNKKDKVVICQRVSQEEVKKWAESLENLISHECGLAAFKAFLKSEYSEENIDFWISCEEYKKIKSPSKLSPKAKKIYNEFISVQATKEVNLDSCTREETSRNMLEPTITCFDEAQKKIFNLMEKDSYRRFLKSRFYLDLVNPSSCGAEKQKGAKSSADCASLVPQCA
# RGS4 act: RGS4 potentiators or activators, primary screen, cell-based, HEK293 M3R inducible RGS4, calcium flux; carbachol calcium flux Fluo4; active compounds read low; B-score at 10 µM; 310,000 tested, 0.92% active; AID 463111, 2010;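 active means B-score of the integrated calcium signal more than 4 SD below the library mean, with starting fluorescence not abnormally high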;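 further: negative B-score means reduced calcium response which marks RGS4 activation or potentiation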
#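 test system = M3R-expressing HEK293 line, RGS4 induced by doxycycline | probe or stimulus = carbachol at ECmax as muscarinic agonist stimulus | timing = dye loading 30 min 37 °C, buffer rest 30 min RT | signal = calcium dye Fluo4 fluorescence | evaluation = B score from integrated fluorescence ratio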
# MrgX1 allo act: positive allosteric modulators of MrgX1, primary screen, HEK293 cells, Fluo-4 calcium flux; B-score at 10 µM; AID 588675, 2011; 310,000 tested, 0.63% active; Mas-related G-protein coupled receptor member X1 (Homo sapiens), Q96LB2; FDSS; active compounds read high;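 active means plate-corrected calcium response at least 3 library SD above typical, normal starting fluorescence, not activating the receptor alone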;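 further: compound read alongside a low EC10 to EC30 dose of BAM8-22 agonist; peak minus trough fluorescence over baseline measured at the second addition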
# Target sequence (Q96LB2 whole entry, looked up): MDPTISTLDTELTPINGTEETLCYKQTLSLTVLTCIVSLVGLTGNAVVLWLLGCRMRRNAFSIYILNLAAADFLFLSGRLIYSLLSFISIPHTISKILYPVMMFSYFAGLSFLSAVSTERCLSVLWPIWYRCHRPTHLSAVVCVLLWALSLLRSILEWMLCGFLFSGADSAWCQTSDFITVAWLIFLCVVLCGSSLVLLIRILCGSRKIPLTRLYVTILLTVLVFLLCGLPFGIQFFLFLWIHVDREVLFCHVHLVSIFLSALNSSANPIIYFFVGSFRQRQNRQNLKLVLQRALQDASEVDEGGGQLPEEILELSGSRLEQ
# MrgX1 antag: antagonists of human MrgX1 receptor, primary screen, HEK293 cells, Fluo-4 calcium flux; Mas-related G-protein coupled receptor member X1 (Homo sapiens), Q96LB2; BAM8-22 antagonism; active compounds read low; B-score at 10 µM; 310,000 tested, 1.3% active; AID 588676, 2011;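 active means calcium-response B-score plate-corrected more than 3 library SD below zero, starting fluorescence within 5 deviations, no agonist response on first addition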;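 further: peak minus trough fluorescence over baseline after final BAM8-22 challenge near maximal dose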
# MrgX1 ag: agonists of human MrgX1 receptor, primary screen, HEK293 cells, Fluo-4 calcium flux. B-score at 10 µM. 310,000 tested, 0.44% active. Fluo-4 calcium fluorescence, agonist mode; active compounds read high. Mas-related G-protein coupled receptor member X1 (Homo sapiens), Q96LB2;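 active means calcium response B-score plate-corrected fluorescence ratio at least 3 library SD, with starting fluorescence B-score inside 5 SD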
#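 Assay system: MrgX1-expressing HEK293 cells / Amount: fifteen thousand cells per well / Doses: test compound in the initial addition of three / Timing: cells plated overnight, dye loaded 0.5 h 37 °C, 0.5 h room temperature / Technique: kinetic calcium dye fluorescence, Fluo-4 NW / Control set: positive and negative controls per plate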
# * = called active by the depositor; i = inactive; / = no result shown.
SMILES,RGS4 inh,RGS4 act,MrgX1 allo act,MrgX1 antag,MrgX1 ag
COc1ccc(Cc2nnc(SCC(=O)NCC3CCCO3)o2)cc1 (stereo unspecified),i,i,i,i,i
C=CCOc1ccc(CNCCc2ccc(S(N)(=O)=O)cc2)cc1,i,-7.4*,i,i,i
Cc1ccc(-n2cc(-c3ccccc3)c3c(N4CCOCC4)ncnc32)cc1,i,-7.3*,/,/,/
COc1cc2c(cc1OC)CN(c1nc(-c3cccnc3)nc3ccccc13)CC2,i,-7.5*,i,i,i
CC(OC(=O)c1ccc(=O)n(Cc2ccccc2)n1)C(=O)Nc1cccc(Cl)c1 (stereo unspecified),i,i,i,-5.3*,i
O=C(CCCCCNc1nc(=S)[nH]c2ccccc12)NCCc1c[nH]c2ccccc12,i,i,i,i,i
CC(C)N1C(=O)CCC1C(=O)N1CCN(c2ccc(F)cc2)CC1 (stereo unspecified),i,i,i,i,i
Cc1ccc(-n2c(C)cc(C(=S)N3CCOCC3)c2C)cc1C,i,i,i,i,i
CCC(=O)Nc1ccc(C(=O)Cn2ncc(Cl)c(Cl)c2=O)cc1,i,i,i,i,i
CC(Oc1ccc2ccc(=O)oc2c1)C(=O)NC1CC(C)(C)NC(C)(C)C1 (stereo unspecified),i,i,i,i,i
COc1ccc2sc(N(CCCN(C)C)C(=O)c3ccc(S(=O)(=O)N4CCCC4)cc3)nc2c1,i,-7.2*,i,i,i
O=C(Nc1ccccc1Cl)Oc1ccc(-c2ccccc2)cc1,i,i,i,i,i
c1ccc(-c2ccc(CN3CCN(c4ncccn4)CC3)cc2)cc1,i,-7*,i,i,i
N=c1c(-c2nc3ccccc3[nH]2)cc(C(=O)c2cccs2)nn1-c1ccccc1,i,-8.6*,i,i,i
O=C(NCCCO)c1nnc(Cc2c(F)cccc2Cl)o1,i,i,i,i,i
O=c1c2ccccc2ncn1-c1ccccc1[N+](=O)[O-],i,i,13*,i,i
C[n+]1ccc(/C=C/c2c[nH]c3ccc(F)cc23)cc1,i,-7.8*,i,i,i
COc1ccc2c(c1)C(c1ccc(C)o1)=NNC(c1ccccc1)=N2,i,i,i,-8.4*,i
CCOC(=O)[C@@H]1[C@H]2COc3cc(OC)ccc3[C@@H]2N2C(=O)N(c3ccc(C)cc3)C(=O)[C@]12C,i,i,i,i,i
CC(=O)Oc1ccc(/C=C(\NC(=O)c2ccco2)C(=O)NCc2ccco2)cc1,i,i,i,i,i
Cc1ccc(NC(=O)C2CCCN(C(=O)c3ccc(Cl)cc3)C2)cc1S(=O)(=O)N1CCOCC1 (stereo unspecified),i,i,i,i,i
Cc1cc(/C=C2\SC(=S)N(Cc3ccco3)C2=O)c(C)n1-c1ccccc1,i,i,i,-4.5*,i
CO/N=C/C(c1ncc(C(F)(F)F)cc1Cl)S(=O)(=O)c1ccccc1 (stereo unspecified),i,i,i,-8.2*,i
Cc1cccc(C)c1NC(=O)c1sccc1SCc1cccc(C(F)(F)F)c1,i,i,i,-5*,i
CC(=O)c1cn(-c2ccc(Cl)cc2)c(=O)n(Cc2ccc(F)cc2)c1=O,i,i,i,-7.9*,i
SMILES,RGS4 inh,RGS4 act,MrgX1 allo act,MrgX1 antag,MrgX1 ag
CC(C)OC(=O)c1ccc(NC(=S)NC(=O)c2cncc(Br)c2)cc1,i,i,i,i,i
CC(C)(C)c1cc(O)c(C(C)(C)C)cc1O,i,-8.5*,i,i,41*
COc1cccc(-c2nc(CS(=O)(=O)CC(=O)Nc3ccccc3Br)c(C)o2)c1,i,i,i,i,i
COc1cc(/C=C2/C(=O)ON=C2C)cc(Cl)c1O,i,i,i,i,40*
Cn1c(=O)c2c(ncn2CC(=O)N/N=C/C=C/c2ccco2)n(C)c1=O,i,i,18*,i,i
Cc1ccc(C(C)C)c(OCC(=O)NN=C(CCl)CCl)c1,i,i,i,i,i
CCc1ccc(C(=O)NN(C(=O)c2ccc(CC)cc2)C(C)(C)C)cc1,i,i,i,i,i
N#C/C(=C\c1ccc[nH]1)C(=O)NCC1CCCO1 (stereo unspecified),i,i,7.8*,i,i
COc1ccc2ccccc2c1/C=N/NC(=O)c1nnn(-c2nonc2N)c1CN(C)C,i,i,i,i,i
O=C(Nc1ccc(Cl)cc1)[C@@H]1[C@@H]2C(=O)N(c3ccc(Cl)cc3Cl)C(=O)[C@@H]2[C@H]2C=CC=NN21,i,i,i,-5.1*,i
COc1ccc(SCC(=O)c2cc(C)c(OC(=S)N(C)C)c(C)c2)cc1,i,-7*,i,i,i
CCn1ccnc1CN1CCc2c([nH]c3ccccc23)C1C1CCCCC1 (stereo unspecified),i,-7.6*,i,i,i
Cc1ccccc1Nc1nnc(SCC2CCCCO2)s1 (stereo unspecified),i,i,i,i,i
CC(C)C[C@H](NC(=O)N1CCn2c1nc1ccccc12)C(=O)N[C@H](Cc1ccccc1)C(=O)O,i,i,i,i,i
CSc1ncccc1C(=O)Nc1ccc(S(=O)(=O)NC2=NCCCCC2)cc1,i,i,i,-4.6*,i
Cc1cccc(-c2oc3ccc(-c4ccc5c(c4)OCO5)cc3c2C(=O)OCc2ccc(O)cc2)c1,i,i,i,i,i
COc1ccc(/C=C/C(=O)NCC2COc3ccccc3O2)cc1OC (stereo unspecified),i,i,i,-7.1*,i
Nc1nc(SCC(=O)Nc2ccc(Cl)cn2)n[nH]1,i,i,i,i,i
O=C(CCNc1ccc(Cc2ccncc2)cc1)c1cccc([N+](=O)[O-])c1,i,i,i,i,i
O=C1NCC(c2ccccc2)C1C(=O)N/N=C/c1ccc(Cl)s1 (stereo unspecified),i,i,i,i,31*

# High-throughput results (PubChem)
